This note sets out measurements from ChEMBL document CHEMBL4715911, “Quest for a potent antimalarial drug lead: Synthesis and evaluation of 6,7-dimethoxyquinazoline-2,4-diamines” (Bioorg Med Chem, 2021).

Usually IC50 stands for the concentration that inhibits the measured activity by half. As usually defined, the inhibition in vivo is the share of the control response that was lost under treatment.

Series [1] deals with L6. The series is described as follows: Cytotoxicity against rat L6 cells assessed as reduction in cell viability incubated for 70 hrs by resazurin dye based fluorescence assay. Conditions: L6, 70 h. Summed up: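 L6 rat skeletal myoblasts seeded at 4000 cells/well in RPMI 1640 with 1% L-glutamine and 10% FBS. Eleven 3-fold drug dilutions (100 to 0.002 µg/mL) added 24 h after seeding, then 70 h incubation. Resazurin added for 2 h. Fluorescence read at ex 536/em 588 nm. IC50 from 4-parameter logistic fit, average of two independent determinations.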

Series [2] relates to Plasmodium falciparum. In words: Antimalarial activity against Plasmodium falciparum NF54 assessed as inhibition of parasite growth incubated for 48 hrs by [3H]hypoxanthine incorporation assay based liquid scintillation counting method. Format: functional, organism-based. Put shortly: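 ³H-hypoxanthine incorporation against erythrocytic P. falciparum NF54 (drug-sensitive). Culture in hypoxanthine-free RPMI 1640 with HEPES, NaHCO3, neomycin and Albumax, on human A+ red cells at 2.5% hematocrit, 0.3% parasitemia. Eleven 3-fold dilutions spanning 100 to 0.002 µg/mL. 37 °C in 4% CO2/3% O2/93% N2. Label (0.5 µCi) added after 48 h, then a further 24 h. Scintillation counting. IC50 from 4-parameter logistic fit, average of two independent determinations.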

The nature of series [3]: Selectivity index, ratio of IC50 for cytotoxicity against rat L6 cells to IC50 for antimalarial activity against Plasmodium falciparum NF54. In kind it is toxicity, cell-based. Conditions: read-out: Ratio IC50. Summed up:
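SI calculated as L6 cytotoxicity IC50 divided by P. falciparum NF54 IC50, both measured in parallel in vitro assays.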

Series [4] relates to Plasmodium berghei. The series is described as follows: Antimalarial activity against Plasmodium berghei NK65 infected in ICR mouse assessed as reduction in parasitemia at 50 mg/kg, po qd for 4 days by Diff-Quik staining based microscopic method (reference value: 0%). In kind it is functional. To be noted: 96 h, time 4 day.
Series [5] concerns Plasmodium berghei. In words: Antimalarial activity against Plasmodium berghei NK65 infected in ICR mouse assessed as parasitemia at 50 mg/kg, po qd for 4 days by Diff-Quik staining based microscopic method (reference value: 28.4 +/- 10.2%). Format: functional. To be noted: time 4 day.
Series [6] deals with Plasmodium berghei. In words: Antimalarial activity against Plasmodium berghei NK65 infected in ICR mouse assessed as animal mean survival days at 50 mg/kg, po qd for 4 days (reference value: 6.2 +/- 0.5 day). To be noted: time 4 day. Format: functional.

Consider `CCCCNc1nc(Nc2cccnc2)nc2cc(OC)c(OC)cc12`, for which the results for the IC50 in series [1] and in series [2] were 150 µM and 0.0254 µM, respectively. Moreover, the selectivity ratio in series [3] is 5900.

As to `CCNc1nc(OC)nc2cc(OC)c(OC)cc12`, the 50% inhibitory concentration (IC50) in series [1] was 67.3 µM; in series [2], 34.8 µM. Further, the selectivity ratio in series [3] was found to be 1.9.

Consider `COc1cc2nc(N3CCCC3)nc(NC(C)CCc3ccccc3)c2cc1OC` (stereo unspecified), for which the IC50 in series [1] came to 4.48 µM; in series [2], 0.0073 µM. For the same molecule, in series [3], the selectivity ratio was 613.

Take `CCC(CC)Nc1nc(Nc2ccncc2)nc2cc(OC)c(OC)cc12`: the IC50 was 110 µM in series [1] and 0.0518 µM in series [2]. The selectivity ratio in series [3] turned out to be 2130.

As to `COc1cc2nc(Nc3ccncc3)nc(Nc3ccccc3C(F)(F)F)c2cc1OC`, the IC50 in series [1] is 138 µM; in series [2] it was 0.0226 µM. Moreover, the selectivity ratio in series [3] turned out to be 6100.

For `CCCCNc1nc(Nc2ccncc2)nc2cc(OC)c(OC)cc12`, the values for the half-maximal inhibitory concentration (IC50) in series [1] and in series [2] were 105 µM and 0.00567 µM, respectively.

As for `CCC(C)Nc1nc(Nc2ccncc2)nc2cc(OC)c(OC)cc12` (stereo unspecified), the IC50 in series [1] stood at 47.7 µM; in series [2], 0.00283 µM. In addition, the selectivity ratio in series [3] turned out to be 16800.

On to `COc1cc2nc(Nc3cccnc3)nc(NC(C)C)c2cc1OC`, for which the IC50 in series [1] stood at 249 µM; in series [2], 0.0147 µM. In addition, the selectivity ratio in series [3] came to 16900.

As to `COc1cc2nc(Nc3cccnc3)nc(Nc3ccccc3C)c2cc1OC`, the 50% inhibitory concentration (IC50) in series [1] is 170 µM; in series [2], 0.0206 µM. For the same molecule, the selectivity ratio in series [3] was determined as 8250.

Take `COc1cc2nc(Nc3ccncc3)nc(NCc3cccnc3)c2cc1OC`: the figures for the IC50 in series [1] and in series [2] were 138 µM and 0.0128 µM, respectively. Besides, the selectivity ratio in series [3] worked out at 10700.

Take `COc1cc2nc(N3CCCC3)nc(NC(C)c3ccccc3)c2cc1OC` (stereo unspecified): the IC50 in series [1] is 4.81 µM; in series [2], 0.01 µM. For the same molecule, in series [4], the inhibition in vivo at 50 mg/kg came to 90.4%. Also, in series [5], the Activity is 2.5%. Moreover, the selectivity ratio in series [3] amounted to 481. Also, the MSD in series [6] was determined as 19.8 days.

Consider `CCCCCCCCNc1nc(Nc2ccncc2)nc2cc(OC)c(OC)cc12`, for which the values for the IC50 in series [1] and in series [2] were 1.76 µM and 0.0073 µM, respectively. Also, the selectivity ratio in series [3] is 241.

Turning to `CCCCNc1nc(NCc2cccnc2)nc2cc(OC)c(OC)cc12`, the values for the IC50 in series [1] and in series [2] were 11.1 µM and 0.00217 µM, respectively. The selectivity ratio in series [3] was 5120.

Turning to `CCCCCCCCNc1nc(N2CCCC2)nc2cc(OC)c(OC)cc12`, the IC50 in series [1] came out at 1.48 µM; in series [2] it was 0.0014 µM. The selectivity ratio in series [3] came to 1060.

As for `COc1cc2nc(N3CCCC3)nc(NCc3cccnc3)c2cc1OC`, the IC50 in series [1] was found to be 27.3 µM; in series [2], 0.0136 µM. Moreover, the selectivity ratio in series [3] came out at 2000.

`CCNc1nc(Nc2cccnc2)nc2cc(OC)c(OC)cc12`: the figures for the IC50 in series [1] and in series [2] were 112 µM and 0.00614 µM, respectively. Moreover, in series [3], the selectivity ratio was 18200.

As to `CCNc1nc(Cl)nc2cc(OC)c(OC)cc12`, the IC50 in series [1] was 52.6 µM; in series [2] it was 15.8 µM. Moreover, the selectivity ratio in series [3] stood at 3.33.

Consider `COc1cc2nc(N3CCCC3)nc(Nc3ccccc3C)c2cc1OC`, for which the results for the IC50 in series [1] and in series [2] were 8.46 µM and 0.0329 µM, respectively. Further, the inhibition in vivo at 50 mg/kg in series [4] turned out to be 26.8%. In series [5], the Activity was 23.4%. Also, the selectivity ratio in series [3] was determined as 257. For the same molecule, the MSD in series [6] turned out to be 6.8 days.

On to `CCCCNc1nc(NCC)c2cc(OC)c(OC)cc2n1`, for which the values for the IC50 in series [1] and in series [2] were 5.29 µM and 0.023 µM, respectively. Moreover, in series [3], the selectivity ratio is 230.

`COc1cc2nc(N3CCCC3)nc(NC(C)C)c2cc1OC`: the half-inhibitory concentration (IC50) in series [1] came out at 12.5 µM. Besides, in series [3], the selectivity ratio was found to be 3430.

`COc1cc2nc(N3CCCC3)nc(N3CCCC3)c2cc1OC`: the results for the IC50 in series [1] and in series [2] were 3.96 µM and 1.04 µM, respectively. Further, the selectivity ratio in series [3] was 3.8.

For the molecule `CCCCNc1nc(NCc2ccncc2)nc2cc(OC)c(OC)cc12`, the IC50 in series [1] turned out to be 11 µM; in series [2] it was 0.00816 µM. Moreover, the selectivity ratio in series [3] turned out to be 1360.

As for `COc1cc2nc(Nc3ccncc3)nc(NC(C)C)c2cc1OC`, the half-inhibitory concentration (IC50) in series [1] was found to be 81.4 µM; in series [2], 0.0029 µM. In series [3], the selectivity ratio was 28000.

For the molecule `COc1cc2nc(N3CCCC3)nc(N)c2cc1OC`, the results for the concentration for half-maximal inhibition (IC50) in series [1] and in series [2] were 28.2 µM and 1.66 µM, respectively. The selectivity ratio in series [3] worked out at 17.

Take `COc1cc2nc(Nc3ccncc3)nc(NCc3ccncc3)c2cc1OC`: the results for the half-maximal inhibitory concentration (IC50) in series [1] and in series [2] were 138 µM and 0.0309 µM, respectively. Further, the selectivity ratio in series [3] was 4470.

Consider `CCCCNc1nc(NCc2ccccn2)nc2cc(OC)c(OC)cc12`, for which the IC50 in series [1] was found to be 10.6 µM; in series [2], 0.0109 µM. In series [3], the selectivity ratio was 1000.

For `CCC(CC)Nc1nc(Nc2cccnc2)nc2cc(OC)c(OC)cc12`, the half-inhibitory concentration (IC50) in series [1] amounted to 155 µM; in series [2], 0.019 µM. Further, in series [3], the selectivity ratio is 8190.

On to `CCCCNc1nc(NCCCC)c2cc(OC)c(OC)cc2n1`, for which the 50% inhibitory concentration (IC50) was determined as 3.67 µM in series [1] and 0.0021 µM in series [2]. For the same molecule, in series [3], the selectivity ratio is 1750.

On to `CCCCNc1nc(NCCCC)c2ccccc2n1`, for which the values for the IC50 in series [1] and in series [2] were 3.01 µM and 0.121 µM, respectively. Further, in series [3], the selectivity ratio was 25.6.

With `CCCCNc1nc(N2CCCC2)nc2cc(OC)c(OC)cc12`, the 50% inhibitory concentration (IC50) in series [1] stood at 61.8 µM; in series [2], 0.0018 µM. In addition, the inhibition in vivo at 50 mg/kg in series [4] amounted to 60%. For the same molecule, in series [5], the Activity is listed as 10.8%. In addition, the MSD in series [6] turned out to be 6.6 days.

Take `COc1cc2nc(N3CCC(C(N)=O)CC3)nc(NCc3ccccc3)c2cc1OC`: the half-maximal inhibitory concentration (IC50) in series [1] turned out to be 4.98 µM; in series [2], 0.18 µM. The selectivity ratio in series [3] was determined as 27.7.

Take `COc1cc2nc(N3CCCC3)nc(NCc3ccccc3)c2cc1OC`: the half-maximal inhibitory concentration (IC50) in series [1] worked out at 9.49 µM; in series [2] it was 0.00549 µM. Also, the selectivity ratio in series [3] stood at 1900.

Consider `COc1cc2nc(Nc3ccncc3)nc(Nc3ccccc3C)c2cc1OC`, for which the values for the 50% inhibitory concentration (IC50) in series [1] and in series [2] were 213 µM and 0.049 µM, respectively. In series [3], the selectivity ratio was 4350.

For the molecule `CCNc1nc(NCc2ccccc2)nc2cc(OC)c(OC)cc12`, the half-maximal inhibitory concentration (IC50) came out at 5.44 µM in series [1] and 0.0148 µM in series [2]. Further, in series [3], the selectivity ratio came out at 367.

Regarding `CCNc1nc(NCCc2ccccc2)nc2cc(OC)c(OC)cc12`, the values for the half-inhibitory concentration (IC50) in series [1] and in series [2] were 1.68 µM and 0.017 µM, respectively. For the same molecule, in series [3], the selectivity ratio turned out to be 99.

In the case of `CCCCNc1nc(NC(C)C)c2cc(OC)c(OC)cc2n1`, the IC50 in series [1] amounted to 5.31 µM; in series [2], 0.00314 µM. For the same molecule, the selectivity ratio in series [3] worked out at 1690.

For `CCCCNc1nc(NCCCOCC)nc2cc(OC)c(OC)cc12`, the concentration for half-maximal inhibition (IC50) in series [1] is 4.46 µM; in series [2], 0.0276 µM. Further, the selectivity ratio in series [3] is 161.

As for `CCCCNc1ncnc2cc(OC)c(OC)cc12`, the results for the IC50 in series [1] and in series [2] were 73.6 µM and 4.71 µM, respectively. Also, the selectivity ratio in series [3] came out at 15.6.

In the case of `COc1cc2nc(Nc3ccncc3)nc(NC(C)c3ccccc3)c2cc1OC` (stereo unspecified), the concentration for half-maximal inhibition (IC50) in series [1] was determined as 62.7 µM; in series [2], 0.0004 µM. Besides, the selectivity ratio in series [3] came to 156000.

For the molecule `CCNc1nc(Nc2ccncc2)nc2cc(OC)c(OC)cc12`, the half-inhibitory concentration (IC50) in series [1] was found to be 55.1 µM; in series [2], 0.00307 µM. The selectivity ratio in series [3] was 17900.
